According to ChEMBL document CHEMBL1121999 (J Med Chem, 1982):
The source made the active and inactive calls. No cut-off for these calls is given here.

Columns and labels:
Rattus norvegicus = species on record: Rattus norvegicus; test: […] effect on [3H]-GABA release from rat cortical synaptosomes at 100 uM (No effect); format: functional; conditions: Brain
[1] = target: GABA transporter (Rattus norvegicus) (UniProt P31647+P23978+P31646+P48056); test: In vitro maximal effect for synaptosomal GABA uptake at 100 uM; format: functional
Method in brief: (§1)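 Rat whole brain minus cerebellum was homogenized at 4 °C in 0.32 M sucrose and spun at 1000g for 10 min, then at 27000g for 20 min to give the P₂ synaptosome pellet. Uptake and transaminase were measured together: 100 μM compound with 25 μM [³H]GABA in Krebs-Ringer phosphate buffer, 10 min at room temperature. Reactions were stopped with 1 mM GABA plus 1 mM succinic acid and centrifuged. Supernatant went onto Dowex 50 and tissue radioactivity was counted. Results are given as % of drug-free control.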

[2] = target: 4-aminobutyrate aminotransferase, mitochondrial (Rattus norvegicus) (UniProt P50554); test: In vitro inhibition of succinate formation in the synaptosomal Gamma-amino-N-butyrate transaminase assay at 100 uM; format: functional; method in brief: as §1
[3] = target: GABA-A receptor; anion channel; test: Inhibition of 2 nM [3H]muscimol binding to Gamma-aminobutyric acid (GABA-A) receptor in rat brain crude synaptic membranes; format: cell membranes, Membrane

Sequence of GABA transporter (Rattus norvegicus) (P31646 whole entry, looked up): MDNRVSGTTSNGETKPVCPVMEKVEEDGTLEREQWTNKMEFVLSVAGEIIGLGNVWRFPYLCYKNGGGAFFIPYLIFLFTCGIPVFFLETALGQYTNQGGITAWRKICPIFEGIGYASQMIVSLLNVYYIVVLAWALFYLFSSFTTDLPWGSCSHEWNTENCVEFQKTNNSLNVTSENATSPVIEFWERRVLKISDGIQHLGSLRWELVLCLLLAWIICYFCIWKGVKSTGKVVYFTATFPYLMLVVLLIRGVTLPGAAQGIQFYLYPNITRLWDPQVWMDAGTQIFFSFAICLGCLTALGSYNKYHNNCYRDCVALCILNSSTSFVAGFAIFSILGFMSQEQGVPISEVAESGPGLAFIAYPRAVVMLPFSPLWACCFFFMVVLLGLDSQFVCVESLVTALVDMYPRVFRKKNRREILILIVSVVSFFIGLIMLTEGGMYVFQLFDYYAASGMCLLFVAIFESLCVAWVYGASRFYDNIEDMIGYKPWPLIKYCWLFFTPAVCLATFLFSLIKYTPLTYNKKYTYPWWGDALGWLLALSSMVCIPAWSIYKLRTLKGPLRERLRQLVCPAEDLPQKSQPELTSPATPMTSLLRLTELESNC
Sequence of GABA transporter (Rattus norvegicus) (P31647 whole entry, looked up): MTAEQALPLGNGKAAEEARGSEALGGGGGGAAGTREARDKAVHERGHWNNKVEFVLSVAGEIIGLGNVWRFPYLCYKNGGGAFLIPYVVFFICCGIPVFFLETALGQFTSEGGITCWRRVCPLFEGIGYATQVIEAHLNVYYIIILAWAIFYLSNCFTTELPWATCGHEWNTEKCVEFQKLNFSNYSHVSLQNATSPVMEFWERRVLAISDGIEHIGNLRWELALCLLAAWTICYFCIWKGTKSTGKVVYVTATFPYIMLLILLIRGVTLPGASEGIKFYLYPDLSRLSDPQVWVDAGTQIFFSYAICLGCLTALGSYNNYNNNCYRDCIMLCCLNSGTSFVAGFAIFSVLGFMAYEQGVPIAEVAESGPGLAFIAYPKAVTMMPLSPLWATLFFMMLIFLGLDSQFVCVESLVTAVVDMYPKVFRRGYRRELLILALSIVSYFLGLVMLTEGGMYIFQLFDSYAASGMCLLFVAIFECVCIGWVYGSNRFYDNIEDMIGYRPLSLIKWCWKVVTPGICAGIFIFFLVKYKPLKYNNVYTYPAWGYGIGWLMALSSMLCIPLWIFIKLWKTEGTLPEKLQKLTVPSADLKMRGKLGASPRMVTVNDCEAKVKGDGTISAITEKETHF
Sequence of GABA transporter (Rattus norvegicus) (P48056 whole entry, looked up): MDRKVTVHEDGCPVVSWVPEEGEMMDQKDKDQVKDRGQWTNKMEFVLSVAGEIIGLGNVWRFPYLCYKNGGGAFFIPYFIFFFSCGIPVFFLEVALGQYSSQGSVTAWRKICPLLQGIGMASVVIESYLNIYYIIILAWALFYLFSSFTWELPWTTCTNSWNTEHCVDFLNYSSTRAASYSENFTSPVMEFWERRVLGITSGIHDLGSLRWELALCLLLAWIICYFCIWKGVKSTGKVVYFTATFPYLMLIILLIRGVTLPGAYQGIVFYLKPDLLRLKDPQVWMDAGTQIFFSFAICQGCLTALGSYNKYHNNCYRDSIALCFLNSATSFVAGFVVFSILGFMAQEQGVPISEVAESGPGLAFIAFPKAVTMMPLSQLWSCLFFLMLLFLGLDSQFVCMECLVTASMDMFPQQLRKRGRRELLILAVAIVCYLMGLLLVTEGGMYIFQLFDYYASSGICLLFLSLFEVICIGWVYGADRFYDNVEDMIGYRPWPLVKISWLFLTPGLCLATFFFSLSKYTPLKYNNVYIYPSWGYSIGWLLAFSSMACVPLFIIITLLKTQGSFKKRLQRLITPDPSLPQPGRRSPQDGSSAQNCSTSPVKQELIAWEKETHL
Sequence of 4-aminobutyrate aminotransferase, mitochondrial (Rattus norvegicus) (P50554 28-500 limits assumed): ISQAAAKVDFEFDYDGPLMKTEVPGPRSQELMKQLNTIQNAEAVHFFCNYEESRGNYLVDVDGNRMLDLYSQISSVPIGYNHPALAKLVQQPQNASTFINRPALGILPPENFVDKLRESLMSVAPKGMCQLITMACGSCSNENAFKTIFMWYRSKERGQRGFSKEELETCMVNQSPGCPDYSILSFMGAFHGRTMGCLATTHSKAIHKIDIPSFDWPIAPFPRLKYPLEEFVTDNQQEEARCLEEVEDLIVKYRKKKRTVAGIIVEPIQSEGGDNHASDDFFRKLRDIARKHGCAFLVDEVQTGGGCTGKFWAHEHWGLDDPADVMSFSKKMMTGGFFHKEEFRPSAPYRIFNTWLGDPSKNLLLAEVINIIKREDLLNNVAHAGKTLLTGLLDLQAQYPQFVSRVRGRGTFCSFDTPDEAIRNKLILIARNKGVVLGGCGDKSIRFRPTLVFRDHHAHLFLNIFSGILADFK

Row | Structure (SMILES) | Effect [1] [%] | inhibition [2] [%] | IC50 [3] [µM] | Activity (Rattus norvegicus)
1 | CC1=NS(=O)(=O)c2ccc(CN(C)C)cc2N1 | 30 | 30 | > 20 | inactive
2 | O=C(O)C1CCCNC1 (stereo unspecified) | – | 70 | – | –
3 | CC1=NS(=O)(=O)c2c(CN)cccc2N1 | 30 | 30 | > 20 | inactive
4 | CN(C)Cc1ccc2c(c1)NC(=O)N(C)S2(=O)=O | 30 | 30 | > 20 | inactive
5 | NC(=O)C(=O)O | – | 60 | – | –

More lines, main results first:

Row | Effect [1] [%] | inhibition [2] [%] | IC50 [3] [µM] | Structure (SMILES) | Activity (Rattus norvegicus)
6 | 30 | 30 | > 20 | CN1C(=O)Nc2cc(CN)ccc2S1(=O)=O | inactive
7 | 30 | 30 | > 20 | CC1=NS(=O)(=O)c2ccc(CN)cc2N1 | inactive
8 | 30 | 30 | > 20 | CN1C(=O)Nc2cccc(CN)c2S1(=O)=O | inactive
